# Assay results reported in ChEMBL document CHEMBL3400019, “Pheophorbide-a conjugates with cancer-targeting moieties for targeted photodynamic cancer therapy” (Bioorg Med Chem, 2015).
# Activity calls are given as the source filed them. The rule behind the calls is not given here. Residues, ends and D or L forms follow the SMILES beside them.
# Key:
# [1] = system: FaDu; assay: Cellular uptake in human FADU cells overexpressing alphaVbeta6 at 2 uM after 1 hr by confocal microscopy; assay type: ADME, cell-based
# How it was run: (§1)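 Cells plated on slide dishes overnight (A549 in DMEM, others in RPMI 1640, 10% FBS, 37 °C, 5% CO2); conjugate added to medium at 2 µM, incubated (time per line), washed three times with PBS, imaged by confocal microscopy; excitation 440 nm, emission 655–755 nm.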
# [2] = system: A549; assay: Cellular uptake in alphaVbeta6-negative human A549 cells at 2 uM after 1 hr by confocal microscopy; assay type: ADME, cell-based; details: a549, 1 h; how it was run: as §1
# [3] = system: FaDu; assay: Phototoxicity against human FADU cells overexpressing alphaVbeta6 at 0.1 to 2 uM incubated for 2 hrs followed by 1.25 J/cm'2 light irradiation from red light emitting diode for 24 hrs by MTT assay; assay type: functional, cell-based
# How it was run: (§2)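 Cells seeded at 1 × 10^5 cells/mL overnight, PBS-washed, incubated 2 h in serum-free medium with photosensitizer (from 1 mM DMSO stock); medium removed, irradiated 1.25 J/cm2 red LED (613–645 nm). After 24 h, MTT (5 mg/mL stock) 3 h at 37 °C, formazan dissolved in 0.04 M HCl/isopropanol, OD 570 nm; background-subtracted, % of control; mean ± SD, three experiments.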
# [4] = system: A549; assay: Phototoxicity against alphaVbeta6-negative human A549 cells at 0.1 to 2 uM incubated for 2 hrs followed by 1.25 J/cm'2 light irradiation from red light emitting diode for 24 hrs by MTT assay; assay type: functional, cell-based; how it was run: as §2
# [5] = system: FaDu; assay: Induction of apoptosis in human FADU cells overexpressing alphaVbeta6 assessed as increase in apoptotic cell death incubated for 1 hr prior to 1.25 J/cm'2 light irradiation from red light emitting diode measured after 24 hrs by Annexin V-FITC/propidium iodide staining-based flow cytometry relative to control; assay type: functional
# How it was run: (§3)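 Cells seeded 5 × 10^5 per plate and given photodynamic treatment as in the viability assay: conjugate in serum-free medium, then red LED light (613–645 nm) at 1.25 J/cm2. Harvested 24 h later and washed in cold PBS. Stained 15 min at rt with saturating Annexin V-FITC and PI in HEPES binding buffer (10 mM HEPES, 140 mM NaCl, 2.5 mM CaCl2, pH 7.4). Read by flow cytometry against control.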
# [6] = system: A549; assay: Induction of apoptosis in alphaVbeta6-negative human A549 cells assessed as increase in apoptotic cell death incubated for 1 hr prior to 1.25 J/cm'2 light irradiation from red light emitting diode measured after 24 hrs by Annexin V-FITC/propidium iodide staining-based flow cytometry relative to control; assay type: functional; how it was run: as §3
# [7] = system: FaDu; assay: Induction of apoptosis in human FADU cells overexpressing alphaVbeta6 assessed as decrease in cell density at 1 uM incubated for 1 hr prior to 1.25 J/cm'2 light irradiation from red light emitting diode measured after 24 hrs by DAPI staining-based conventional fluorescence microscopy relative to control; assay type: functional
# [8] = system: FaDu; assay: (§4) Induction of apoptosis in human FADU cells overexpressing alphaVbeta6 assessed as cell rounding at 1 uM incubated for 1 hr prior to 1.25 J/cm'2 light irradiation from red light emitting diode measured after 24 hrs by DAPI staining-based conventional fluorescence microscopy relative to control; assay type: functional
# [9] = system: FaDu; assay: Induction of apoptosis in human FADU cells overexpressing alphaVbeta6 assessed as cellular shrinkage at 1 uM incubated for 1 hr prior to 1.25 J/cm'2 light irradiation from red light emitting diode measured after 24 hrs by DAPI staining-based conventional fluorescence microscopy relative to control; assay type: functional, cell-based
# [10] = system: FaDu; assay: as §4, with “condensation and the fragmentation of nuclear structure” for “cell rounding”; assay type: functional, cell-based
# How it was run: (§5)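 A549 and FaDu seeded 5 × 10^5 cells/well, PDT (1 h conjugate, 1.25 J/cm2 red LED, 613–645 nm), 24 h; fixed in 4% paraformaldehyde, stained with 1 µg/mL DAPI 5 min dark at rt, washed ice-cold PBS, nuclear chromatin changes viewed by fluorescence microscopy (×400).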
# [11] = system: A549; assay: Induction of apoptosis in alphaVbeta6-negative human A549 cells assessed as decrease in cell density at 1 uM incubated for 1 hr prior to 1.25 J/cm'2 light irradiation from red light emitting diode measured after 24 hrs by DAPI staining-based conventional fluorescence microscopy relative to control; assay type: functional
# [12] = system: A549; assay: (§6) Induction of apoptosis in alphaVbeta6-negative human A549 cells assessed as cell rounding at 1 uM incubated for 1 hr prior to 1.25 J/cm'2 light irradiation from red light emitting diode measured after 24 hrs by DAPI staining-based conventional fluorescence microscopy relative to control; assay type: functional
# [13] = system: A549; assay: Induction of apoptosis in alphaVbeta6-negative human A549 cells assessed as cellular shrinkage at 1 uM incubated for 1 hr prior to 1.25 J/cm'2 light irradiation from red light emitting diode measured after 24 hrs by DAPI staining-based conventional fluorescence microscopy relative to control; assay type: functional, cell-based
# [14] = system: A549; assay: as §6, with “condensation and the fragmentation of nuclear structure” for “cell rounding”; assay type: functional, cell-based; how it was run: as §5
# [15] = system: FaDu; assay: Induction of apoptosis in human FADU cells overexpressing alphaVbeta6 assessed as PARP cleavage at 0.1 to 1 uM incubated for 1 hr prior to 1.25 J/cm'2 light irradiation from red light emitting diode measured after 24 hrs by Western blotting analysis relative to control; assay type: functional, cell-based
# How it was run: (§7)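 A549 and FaDu seeded 2 × 10^5 cells/well, given PDT (1 h conjugate, 1.25 J/cm2 red LED, 613–645 nm, 35 mW/cm2 at 635 nm peak), then 24 h incubation; lysed, equal protein by SDS–PAGE, PVDF transfer, antibody immunoblot for PARP cleavage, procaspase-3, Bcl-2, Bax.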
# [16] = system: A549; assay: Induction of apoptosis in alphaVbeta6-negative human A549 cells assessed as PARP cleavage at 0.1 to 1 uM incubated for 1 hr prior to 1.25 J/cm'2 light irradiation from red light emitting diode measured after 24 hrs by Western blotting analysis relative to control; assay type: functional, cell-based; how it was run: as §7
# [17] = system: FaDu; assay: Induction of apoptosis in human FADU cells overexpressing alphaVbeta6 assessed as reduction in Bcl-2 expression at 0.1 to 1 uM incubated for 1 hr prior to 1.25 J/cm'2 light irradiation from red light emitting diode measured after 24 hrs by Western blotting analysis relative to control; assay type: functional, cell-based; how it was run: as §7
# [18] = system: FaDu; assay: Induction of apoptosis in human FADU cells overexpressing alphaVbeta6 assessed as increase in Bax expression at 0.1 to 1 uM incubated for 1 hr prior to 1.25 J/cm'2 light irradiation from red light emitting diode measured after 24 hrs by Western blotting analysis relative to control; assay type: functional, cell-based; how it was run: as §7
# [19] = system: FaDu; assay: Induction of apoptosis in human FADU cells overexpressing alphaVbeta6 assessed as decrease in procaspase-3 expression at 0.1 to 1 uM incubated for 1 hr prior to 1.25 J/cm'2 light irradiation from red light emitting diode measured after 24 hrs by Western blotting analysis relative to control
# [20] = system: MCF7; assay: Cellular uptake in human MCF7 cells overexpressing LHRH receptor at 2 uM after 1.5 hrs by confocal microscopy; assay type: ADME, cell-based; details: mcf7, 1.5 h; how it was run: as §1
# [21] = Cellular uptake in LHRH receptor-negative human SKOV3 cells at 2 uM after 1.5 hr by confocal microscopy; details: sk-ov-3, 1.5 h
# [22] = Cellular uptake in human KB cells overexpressing folate receptor at 2 uM after 1 hr by confocal microscopy; assay type: ADME, cell-based; details: 0.5 h, in the assay text read “after 0.5 hr” for “after 1 hr”; how it was run: as §1
# [23] = system: A549; assay: Cellular uptake in folate receptor-negative human A549 cells at 2 uM after 1 hr by confocal microscopy; assay type: ADME, cell-based; details: a549, 0.5 h, in the assay text read “after 0.5 hr” for “after 1 hr”; how it was run: as §1
# [24] = system: KB; assay: Phototoxicity against human KB cells overexpressing folate receptor at 0.1 to 2 uM incubated for 2 hrs followed by 1.25 J/cm'2 light irradiation from red light emitting diode for 24 hrs by MTT assay; assay type: functional, cell-based; how it was run: as §2
# [25] = system: A549; assay: Phototoxicity against folate receptor-negative human A549 cells at 0.1 to 2 uM incubated for 2 hrs followed by 1.25 J/cm'2 light irradiation from red light emitting diode for 24 hrs by MTT assay; assay type: functional, cell-based; how it was run: as §2
# [26] = Cellular uptake in human U87MG cells overexpressing alphaVbeta3 at 2 uM after 1 hr by confocal microscopy; assay type: ADME, cell-based; details: u-87mg atcc; how it was run: as §1
# [27] = system: A549; assay: Cellular uptake in alphaVbeta3-negative human A549 cells at 2 uM after 1 hr by confocal microscopy; assay type: ADME, cell-based; details: a549, 1 h; how it was run: as §1
# [28] = system: U-87MG ATCC; assay: Phototoxicity against human U87MG cells overexpressing alphaVbeta3 at 0.1 to 2 uM incubated for 2 hrs followed by 1.25 J/cm'2 light irradiation from red light emitting diode for 24 hrs by MTT assay; assay type: functional, cell-based; how it was run: as §2
# [29] = system: A549; assay: Phototoxicity against alphaVbeta3-negative human A549 cells at 0.1 to 2 uM incubated for 2 hrs followed by 1.25 J/cm'2 light irradiation from red light emitting diode for 24 hrs by MTT assay; assay type: functional, cell-based; how it was run: as §2
# [30] = system: MCF7; assay: Phototoxicity against human MCF7 cells overexpressing LHRH receptor at 0.1 to 2 uM incubated for 2 hrs followed by 1.25 J/cm'2 light irradiation from red light emitting diode for 24 hrs by MTT assay; assay type: functional, cell-based; how it was run: as §2
# [31] = system: SK-OV-3; assay: Phototoxicity against LHRH receptor-negative human SKOV3 cells at 0.1 to 2 uM incubated for 2 hrs followed by 1.25 J/cm'2 light irradiation from red light emitting diode for 24 hrs by MTT assay; assay type: functional, cell-based; how it was run: as §2
smiles,measurement,setting,value
"[H][C@]12CSSC[C@]([H])(NC1=O)C(=O)N[C@@H](CCCNC(=N)N)C(=O)NCC(=O)N[C@@H](CC(=O)NCCCNC(=O)CC[C@@H]1c3nc(cc4[nH]c(cc5nc(cc6[nH]c7c(c6C)C(=O)[C@H](C(=O)OC)c37)C(CC)=C5C)c(C=C)c4C)[C@H]1C)C(=O)N[C@@H](CC(C)C)C(=O)N[C@@H](C)C(=O)N[C@@H](CO)C(=O)N[C@@H](CC(C)C)C(=O)N2 (HELM PEPTIDE1{R.G.D.L.A.S.L.C.C}|CHEM1{[C=Cc1c(C)c2cc3nc(c4c5[nH]c(cc6nc(cc1[nH]2)C(C)=C6CC)c(C)c5C(=O)[C@@H]4C(=O)OC)[C@@H](CCC(=O)NCCCN[*:1])[C@@H]3C]}$PEPTIDE1,CHEM1,3:R3-1:R1|PEPTIDE1,PEPTIDE1,8:R3-9:R3|PEPTIDE1,PEPTIDE1,1:R1-9:R2$$$V2.0)",Drug uptake,[1],Active
same,Drug uptake,[2],Not Active
same,Activity,[3],Active
same,Activity,[4],inactive
same,Activity,[5],Dose-dependent effect
same,Activity,[5]; record 2,31.4%
same,Activity,[6],19.8%
same,Activity,[7],Active
same,Activity,[8],Active
same,Activity,[9],Active
same,Activity,[10],Active
same,Activity,[11],inactive
same,Activity,[12],inactive
same,Activity,[13],inactive
same,Activity,[14],inactive
same,Activity,[15],Active
same,Activity,[16],inactive
same,Activity,[17],Active
same,Activity,[18],Active
same,Activity,[19],Active
C=Cc1c(C)c2cc3nc(c4c5[nH]c(cc6nc(cc1[nH]2)C(C)=C6CC)c(C)c5C(=O)[C@@H]4C(=O)OC)[C@@H](CCC(=O)NCCCC(=O)OC[C@H](NC(=O)[C@H](Cc1c[nH]c2ccccc12)NC(=O)[C@H](Cc1cnc[nH]1)NC(=O)[C@@H]1CCC(=O)N1)C(=O)N[C@@H](Cc1ccc(O)cc1)C(=O)N[C@H](CC(C)C)C(=O)N[C@@H](CC(C)C)C(=O)N[C@@H](CCCNC(=N)N)C(=O)N1CCC[C@H]1C(=O)NCC)[C@@H]3C,Drug uptake,[20],Active
same,Drug uptake,[21],Not Active
C=Cc1c(C)c2cc3nc(c4c5[nH]c(cc6nc(cc1[nH]2)C(C)=C6CC)c(C)c5C(=O)[C@@H]4C(=O)OC)[C@@H](CCC(=O)NCCOCCOCCNC(=O)CCC(NC(=O)c1ccc(NCc2cnc4nc(N)[nH]c(=O)c4n2)cc1)C(=O)O)[C@@H]3C (some centres not stated),Drug uptake,[22],Active
same,Drug uptake,[23],Not Active
same,Activity,[24],Active
same,Activity,[25],inactive
C=Cc1c(C)c2cc3nc(c4c5[nH]c(cc6nc(cc1[nH]2)C(C)=C6CC)c(C)c5C(=O)[C@@H]4C(=O)OC)[C@@H](CCC(=O)NCCCC(=O)NCCCC[C@H]1NC(=O)[C@@H](Cc2ccccc2)NC(=O)[C@H](CC(=O)O)NC(=O)CNC(=O)[C@H](CCCNC(=N)N)NC1=O)[C@@H]3C,Drug uptake,[26],Active
same,Drug uptake,[27],Not Active
same,Activity,[28],Active
same,Activity,[29],inactive
C=Cc1c(C)c2cc3nc(c4c5[nH]c(cc6nc(cc1[nH]2)C(C)=C6CC)c(C)c5C(=O)[C@@H]4C(=O)OC)[C@@H](CCC(=O)NCCCC(=O)OC[C@H](NC(=O)[C@@H](Cc1c[nH]c2ccccc12)NC(=O)[C@H](Cc1cnc[nH]1)NC(=O)[C@@H]1CCC(=O)N1)C(=O)N[C@@H](Cc1ccc(O)cc1)C(=O)N[C@H](CC(C)C)C(=O)N[C@@H](CC(C)C)C(=O)N[C@@H](CCCNC(=N)N)C(=O)N1CCC[C@H]1C(=O)NCC)[C@@H]3C,Activity,[30],Active
same,Activity,[31],inactive
